Activity calls are given as the source filed them.
Experiments:
[1] = (§1) Inhibition of phosphotidylserine liposome-stimulated sheep brain Dynamin 1 GTPase activity using GTP as substrate by malachite green assay; format: tissue-based, Ovis aries
How it was run: (§2)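 Native dynamin I from sheep brain (membrane extraction, GST-Amph2-SH3-sepharose affinity), stimulated by sonicated phosphatidylserine liposomes; GTP hydrolysis read as orthophosphate by malachite green. DMSO at most 3.3% final. […] 300 μM is the top concentration tested.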

[2] = Inhibition of clathrin-mediated endocytosis in serum-starved human U2OS cells assessed as reduction in Tfn-A594 uptake pretreated for 30 mins followed by Tfn-A594 addition and measured after 8 mins; format: cell-based
How it was run: (§3)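 U2OS cells on fibronectin-coated plates, serum-starved 16 h, then compound (usually 6 concentrations, 1–300 μM) or vehicle for 30 min, then Tfn-A594 4 μg mL⁻¹ for 8 min at 37 °C. Surface Tfn acid-stripped (pH 2.8), PFA-fixed, DAPI-stained; automated imaging of integrated Tfn intensity per cell, as % of vehicle. DMSO at most 1%.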

Rattus norvegicus [3] = organism: Rattus norvegicus; assay: Inhibition of synaptic vesicle endocytosis in Sprague-Dawley rat cerebrum synaptosomes assessed as reduction in depolarisation-stimulated FM4-64 uptake preincubated for 30 mins followed by FM4-64 addition for 2 mins and further depolarised for 2 mins by fluorescent imaging analysis; format: functional, Synaptosome; conditions: for inhibition: Synaptosome, time 34.0 min
How it was run: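 Purified rat cerebrum synaptosomes (male, 6–8 weeks) attached to plates at 30 °C in Krebs buffer with 0.1 mM CaCl₂, pH 7.4. Compound or DMSO (1%) for 30 min, then 1 μM FM 4-64 for 2 min, then 80 mM KCl depolarisation for 2 min. Imaged ex 476–524/em 608–742 nm; intensity normalised to control uptake (1.0).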

[4] = Inhibition of clathrin-mediated endocytosis in human U2OS cells assessed as reduction in Tfn-A594 uptake pretreated for 30 mins; format: cell-based; how it was run: as §3
Ovis aries [5] = organism: Ovis aries; assay: as §1; format: tissue-based; how it was run: as §2
Rattus norvegicus [6] = organism: Rattus norvegicus; assay: Inhibition of exocytosis in Sprague-Dawley rat brain synaptosome assessed as effect on Ca2+ dependent glutamate release at 80 uM preincubated for 1 mins in presence of NADP followed by glutamate dehydrogenase addition and further stimulated with 4-aminopyridine for 4 mins by spectrofluorimeter; format: functional; conditions: time 5.0 min
How it was run: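 Synaptosomes (0.6 mg in 2 ml) in Krebs-like buffer, pH 7.4, 37 °C, containing 1.2 mM CaCl₂ or calcium-free with 1 mM EGTA. Started with 1 mM NADP; glutamate dehydrogenase 50 U added after 1 min; 4-aminopyridine stimulation after 4 min. Released glutamate followed as NADPH fluorescence (ex 340/em 460 nm).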

Ovis aries [7] = organism: Ovis aries; assay: Competitive inhibition of phosphotidylserine liposome-stimulated sheep brain Dynamin 1 GTPase activity using varying concentrations of Mg2+.GTP as substrate at 3 to 7 uM by Lineweaver-Burk plot analysis; format: tissue-based; conditions: dose 3-7 µM
Mus musculus [8] = assay: Antiseizure activity against electrically stimulated seizure in C57BL/6 mouse model assessed as increase in seizures threshold at 30 to 60 mg/kg, ip pretreated for 30 mins followed by electrical stimulation at 6 Hz; format: functional, organism-based; conditions: dose 30-60 mg/kg
How it was run: (§4)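 Mouse 6 Hz corneal stimulation (0.2 ms rectangular pulse, 3 s, varying current). Given ip 30 min before stimulation; DMA 20%/Tween-80 5%/PEG300 75% vehicle for test doses (10, 30, 60 mg kg⁻¹), 0.9% saline for valproate (400 mg kg⁻¹). Seizure scored as stunned/fixed posture, rearing, forelimb clonus or twitching. EC50 current by up-and-down method, 2 mA steps; each mouse used once; Mann–Whitney U vs vehicle.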

Mus musculus [9] = assay: Antiseizure activity against electrically stimulated seizure in C57BL/6 mouse model assessed as increase in seizures threshold at 10 mg/kg, ip pretreated for 30 mins followed by electrical stimulation at 6 Hz; format: functional, organism-based; how it was run: as §4
Mus musculus [10] = assay: Antiseizure activity against electrically stimulated seizure in C57BL/6 mouse model assessed as increase in current required to provoke seizures at 400 mg/kg, ip pretreated for 30 mins followed by electrical stimulation at 6 Hz; format: functional, organism-based; how it was run: as §4
Ovis aries [11] = organism: Ovis aries; assay: Inhibition of phosphotidylserine liposome-stimulated sheep brain Dynamin 1 GTPase activity using GTP as substrate at 300 uM by malachite green assay relative to control; format: tissue-based; how it was run: as §2

Compound	IC50 [1] [µM]	also measured
CN(C)c1cccc2c(S(=O)(=O)NCCCCCN)cccc12	45.1	IC50 [2]: 205 µM; IC50 (Rattus norvegicus [3]): > 300 µM
O=C(N/N=C/c1cc(O)c(O)cc1O)c1cc2ccccc2cc1O		IC50 [4]: 5.7 µM
O=S(=O)(c1cccc2cnccc12)N1CCN(C/C=C/c2ccc(Br)cc2)CC1	58.2	
CN(C/C=C/c1ccc(Br)cc1)CCNS(=O)(=O)c1cccc2ccccc12	10.5	
O=S(=O)(NCCNCCc1ccccc1)c1cccc2cnccc12	96.8	
O=S(=O)(NCCNC/C=C/c1ccc(Br)cc1)c1ccc2ccccc2c1	3.6	IC50 [2]: 9.3 µM; inhibition (Rattus norvegicus [3]): inactive
O=S(=O)(NCCCCCCNC/C=C/c1ccc(Br)cc1)c1cccc2ccccc12	5.2	IC50 [2]: 27.1 µM; inhibition (Rattus norvegicus [3]): inactive
NCCNS(=O)(=O)c1cccc2cnccc12		inhibition (Ovis aries [5]): inactive
CCCC(CCC)C(=O)O		Activity (Mus musculus [10]): Active
CN(C/C=C/c1ccc(Br)cc1)CCN(C)S(=O)(=O)c1cccc2ccccc12	8.7	
O=S(=O)(NCCNCCCc1ccccc1)c1cccc2cnccc12	30.1	
CN(C)c1cccc2c(S(=O)(=O)NCCNC/C=C/c3ccc(Br)cc3)cccc12	3.9	IC50 [2]: 29 µM; IC50 (Rattus norvegicus [3]): 127 µM

Second part, led by results:

IC50 [1] [µM]	Compound	also measured
9.2	O=S(=O)(NCCNC/C=C/c1ccc(Cl)cc1)c1cccc2cnccc12	
8.1	O=S(=O)(NCCCCNC/C=C/c1ccc(Br)cc1)c1cccc2cnccc12	
7	O=S(=O)(NCCNC/C=C/c1ccc(Br)cc1)c1cccc2cnccc12	
38.2	O=S(=O)(NCCNC/C=C/c1ccccc1)c1cccc2cnccc12	
22.4	Cc1ccc(/C=C/CNCCNS(=O)(=O)c2cccc3cnccc23)cc1	
3	O=S(=O)(NCCCCNC/C=C/c1ccc(Br)cc1)c1cccc2ccccc12	IC50 [2]: 11.3 µM; inhibition (Rattus norvegicus [3]): inactive
3.5	O=S(=O)(NCCCNC/C=C/c1ccc(Br)cc1)c1cccc2ccccc12	IC50 [2]: 27.3 µM; IC50 (Rattus norvegicus [3]): 12.3 µM; inhibition (Rattus norvegicus [6]): inactive; inhibition (Ovis aries [7]): Active; Activity (Mus musculus [8]): Active; Activity (Mus musculus [9]): inactive
> 300	O=C(/C=C/c1ccc(Br)cc1)NCCNS(=O)(=O)c1cccc2cnccc12	inhibition (Ovis aries [11]): < 50%
19.9	CN(C)c1ccc(/C=C/CNCCNS(=O)(=O)c2cccc3cnccc23)cc1	
4.4	O=S(=O)(NCCNC/C=C/c1ccc(Br)cc1)c1cccc2ccccc12	IC50 [2]: 12.4 µM; inhibition (Rattus norvegicus [3]): inactive
3.7	O=S(=O)(NCCCCCCNC/C=C/c1ccc(Br)cc1)c1cccc2cnccc12	IC50 [2]: 15.9 µM; IC50 (Rattus norvegicus [3]): 265 µM; inhibition (Ovis aries [7]): Active
7.1	O=S(=O)(NCCCNC/C=C/c1ccc(Br)cc1)c1cccc2cnccc12	
20.3	O=S(=O)(NCCNC/C=C/c1ccc(F)cc1)c1cccc2cnccc12	
9.5	O=S(=O)(NCCNC/C=C/c1ccc(Br)cc1)c1cccc2cccnc12	
6.6	CC(C)(C)c1ccc(/C=C/CNCCNS(=O)(=O)c2cccc3cnccc23)cc1	
12.4	O=S(=O)(NCCNC/C=C/c1ccc(C(F)(F)F)cc1)c1cccc2cnccc12	
